This is an account of results in ChEMBL document CHEMBL1149128, “Novel endoperoxide antimalarials: synthesis, heme binding, and antimalarial activity” (J Med Chem, 2004).

For the first experiment, the system named is Plasmodium falciparum. The experiment in a line: In vitro antimalarial activity against Plasmodium falciparum D10.
In general, IC50 refers to the concentration that gives 50% inhibition. Read a low IC50 as higher potency. In turn, `C1C2CC3CC1CC([C@H]1OOC[C@@H]4O[C@@H]41)(C2)C3` gave a 50% inhibitory concentration (IC50) of 4 µM.

`C[C@@H]1OO[C@H](CC(=O)OC23CC4CC(CC(C4)C2)C3)[C@H]2O[C@H]21` yielded an IC50 of 1.3 µM.

Take `C1CCC([C@H]2OO[C@@H](C3CCCCC3)[C@H]3O[C@H]32)CC1`: it took 0.32 µM to reach half-maximal inhibition (IC50).

In turn, `C[C@@H]1OO[C@H](CC(=O)OC23CC4CC(CC(C4)C2)C3)[C@@H]2O[C@@H]21` showed an IC50 of 5 µM.

As to `O=C(C1CCCCC1)[C@H]1O[C@H]1[C@@H](O)C1CCCCC1`, the IC50 was greater than 10 µM.

On to `C1CCC([C@H]2OOC[C@@H]3O[C@@H]32)C1`, for which half-maximal inhibition (IC50) was put at 1.4 µM.

The compound `C[C@H]1C=C[C@@H](c2ccccc2)OO1` gave an IC50 greater than 10 µM.

`C1CCC([C@H]2OO[C@@H](C3CCCC3)[C@@H]3O[C@@H]32)C1` displayed an IC50 of 0.5 µM.

For `CCCCCCC[C@H]1OO[C@@H](CCC)[C@H]2O[C@H]21`, the IC50 was greater than 10 µM.

The compound `C[C@]12COO[C@H](c3ccccc3)[C@H]1O2` registered an IC50 greater than 10 µM.

As for `C1CCC(C[C@H]2OOC[C@@H]3O[C@@H]32)CC1`, the half-maximal inhibitory concentration (IC50) is greater than 10 µM.

Take `C1CC([C@H]2OO[C@@H](C3CCC3)[C@H]3O[C@H]32)C1`: the IC50 is 1.6 µM.

`C1=C[C@H](c2ccccc2)OO[C@@H]1c1ccccc1`: the IC50 amounted to 6 µM.

The compound `C1CCC([C@H]2OOC[C@@H]3O[C@@H]32)CC1` showed an IC50 greater than 10 µM.

On to `C1CCC(C[C@H]2OOC[C@H]3O[C@@H]23)CC1`, for which half-maximal inhibition (IC50) required 2 µM.

Regarding `C[C@H]1C=C[C@@H](CC(=O)OC23C[C@H]4C[C@@H](C2)C[C@@H](C3)C4)OO1`, the half-inhibitory concentration (IC50) stood at 1 µM.

`c1ccc(C2(c3ccccc3)OOCC3OC32)cc1` (stereo not given) returned a 50% inhibitory concentration (IC50) of 5 µM.

`C1=C[C@H](C2CCCCC2)OO[C@@H]1C1CCCCC1` registered a 50% inhibitory concentration (IC50) of 1.2 µM.

As for `CCC[C@H]1C=C[C@@H](CCC)OO1`, the 50% inhibitory concentration (IC50) is greater than 10 µM.

In turn, `C[C@H]1C=C[C@@H](CCCO)OO1` returned an IC50 of 2.5 µM.

`c1ccc([C@H]2OO[C@@H](c3ccccc3)[C@@H]3O[C@@H]32)cc1` came in with a half-maximal inhibitory concentration (IC50) greater than 10 µM.

In turn, `C1CCC([C@H]2OOC[C@H]3O[C@@H]23)C1` came in with an IC50 of 1.4 µM.

Consider `C1=C[C@@H](C23C[C@H]4C[C@@H](C2)C[C@@H](C3)C4)OOC1`, for which the IC50 was 1.3 µM.

In turn, `CCCCCCC[C@@H]1C=C[C@H](CCC)OO1` registered an IC50 greater than 10 µM.

As to `C1=C[C@@H](C2CCCC2)OOC1`, the IC50 was greater than 10 µM.

With `C1=C[C@H](C2CCCC2)OO[C@@H]1C1CCCC1`, the IC50 worked out at 0.6 µM.

`C1=C[C@H](C2CCCCC2)OO[C@@H]1c1ccccc1` yielded an IC50 of 8.1 µM.

`C1CCC([C@H]2OO[C@@H](C3CCCCC3)[C@@H]3O[C@@H]32)CC1` displayed an IC50 of 0.5 µM.

Regarding `C[C@@H]1OO[C@H](c2ccccc2)[C@H]2O[C@H]21`, the half-maximal inhibitory concentration (IC50) was greater than 10 µM.

For the compound `C1CCC([C@H]2OO[C@@H](C3CCCC3)[C@H]3O[C@H]32)C1`, the midpoint of inhibition, the IC50, lay at 0.5 µM.

On to `C1CC([C@H]2OO[C@@H](C3CCC3)[C@@H]3O[C@@H]32)C1`, for which the half-inhibitory concentration (IC50) is 2.9 µM.

`C1=C[C@@H](CC2CCCCC2)OOC1` returned an IC50 of 9.5 µM.

With `C1=C[C@H](C2CCC2)OO[C@@H]1C1CCC1`, the IC50 was greater than 10 µM.

`CCCCCCC[C@H]1OO[C@@H](CCC)[C@@H]2O[C@@H]21` registered an IC50 greater than 10 µM.

The compound `c1ccc([C@H]2OO[C@@H](C3CCCCC3)[C@@H]3O[C@@H]32)cc1` returned a half-inhibitory concentration (IC50) greater than 10 µM.

Regarding `C1=C[C@@H](C2CCCCC2)OOC1`, the midpoint of inhibition, the IC50, lay at 3.2 µM.

A further experiment is filed under the species Homo sapiens. The experiment in a line: Compound was evaluated for the lysis of human erythrocytes at a concentration of 1 mM for 30 minutes at 37 degree C. It counts as functional. A digest of the protocol:
(§1)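 Washed human erythrocytes (0.4 × 10⁸ cells) in phosphate-buffered saline with no protein in the medium; compound at 1 mM final; 30 min at 37 °C. Cells pelleted, then supernatant absorbance compared with freeze-thawed cells to give percent hemolysis.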
Regarding `C[C@@H]1CC[C@H]2[C@@H](C)C(=O)O[C@@H]3O[C@@]4(C)CC[C@@H]1[C@]32OO4` [ARTEMISININ], the Hemolysis worked out at 4%.

The species named for a further experiment is Homo sapiens. The experiment is described as follows: Lysis of human erythrocytes at a concentration of 1 mM for 30 minutes at 37 degree C. It counts as functional. In outline: as §1
For `C1C2CC3CC1CC([C@H]1OOC[C@@H]4O[C@@H]41)(C2)C3`, the Hemolysis is listed as 41%.

In turn, `C[C@@H]1OO[C@H](CC(=O)OC23CC4CC(CC(C4)C2)C3)[C@H]2O[C@H]21` registered a Hemolysis of 6%.

Take `C1CCC([C@H]2OO[C@@H](C3CCCCC3)[C@H]3O[C@H]32)CC1`: the Hemolysis stood at 5%.

Consider `C[C@@H]1OO[C@H](CC(=O)OC23CC4CC(CC(C4)C2)C3)[C@@H]2O[C@@H]21`, for which the Hemolysis turned out to be 4%.

`O=C(C1CCCCC1)[C@H]1O[C@H]1[C@@H](O)C1CCCCC1` gave a Hemolysis of 8%.

`C1CCC([C@H]2OOC[C@@H]3O[C@@H]32)C1`: the Hemolysis was 1%.

Compound `C[C@H]1C=C[C@@H](c2ccccc2)OO1` came in with a Hemolysis of 32%.

The compound `C1CCC([C@H]2OO[C@@H](C3CCCC3)[C@@H]3O[C@@H]32)C1` yielded a Hemolysis of 8%.

`O=C(c1ccccc1)[C@H]1O[C@H]1[C@@H](O)c1ccccc1` (stereo in doubt; 7j) came in with a Hemolysis of 2%.

In the case of `CCCCCCC[C@H]1OO[C@@H](CCC)[C@H]2O[C@H]21`, the Hemolysis turned out to be 51%.

On to `C[C@]12COO[C@H](c3ccccc3)[C@H]1O2`, for which the Hemolysis was 2%.

In the case of `C1CCC(C[C@H]2OOC[C@@H]3O[C@@H]32)CC1`, the Hemolysis is reported as 3%.

`C1CC([C@H]2OO[C@@H](C3CCC3)[C@H]3O[C@H]32)C1` had a Hemolysis of 1%.

As to `C1=C[C@H](c2ccccc2)OO[C@@H]1c1ccccc1`, the Hemolysis is 4%.

`C1CCC([C@H]2OOC[C@@H]3O[C@@H]32)CC1` returned a Hemolysis of 2%.

`C1CCC(C[C@H]2OOC[C@H]3O[C@@H]23)CC1`: the Hemolysis was 6%.

As for `C[C@H]1C=C[C@@H](CC(=O)OC23C[C@H]4C[C@@H](C2)C[C@@H](C3)C4)OO1`, the Hemolysis was 27%.

`c1ccc(C2(c3ccccc3)OOCC3OC32)cc1` (stereo not given): the Hemolysis was determined as 1%.

In the case of `C1=C[C@H](C2CCCCC2)OO[C@@H]1C1CCCCC1`, the Hemolysis is listed as 100%.

For the compound `CCC[C@H]1C=C[C@@H](CCC)OO1`, the Hemolysis worked out at 2%.

The compound `C[C@H]1C=C[C@@H](CCCO)OO1` yielded a Hemolysis of 0%.

Regarding `c1ccc([C@H]2OO[C@@H](c3ccccc3)[C@@H]3O[C@@H]32)cc1`, the Hemolysis came to 5%.

Turning to `C1CCC([C@H]2OOC[C@H]3O[C@@H]23)C1`, the Hemolysis turned out to be 1%.

For `C1=C[C@@H](C23C[C@H]4C[C@@H](C2)C[C@@H](C3)C4)OOC1`, the Hemolysis came out at 100%.

`CCCCCCC[C@@H]1C=C[C@H](CCC)OO1` gave a Hemolysis of 62%.

On to `C1=C[C@@H](C2CCCC2)OOC1`, for which the Hemolysis was 11%.

`CCN(CC)CCCC(C)Nc1ccnc2cc(Cl)ccc12` (stereo not given) [CHLOROQUINE] displayed a Hemolysis of 1%.

In turn, `C1=C[C@H](C2CCCC2)OO[C@@H]1C1CCCC1` registered a Hemolysis of 52%.

`C1=C[C@H](C2CCCCC2)OO[C@@H]1c1ccccc1` gave a Hemolysis of 9%.

Compound `C1CCC([C@H]2OO[C@@H](C3CCCCC3)[C@@H]3O[C@@H]32)CC1` showed a Hemolysis of 6%.

Take `C[C@@H]1OO[C@H](c2ccccc2)[C@H]2O[C@H]21`: the Hemolysis is 2%.

In turn, `C1CCC([C@H]2OO[C@@H](C3CCCC3)[C@H]3O[C@H]32)C1` showed a Hemolysis of 9%.

`C1CC([C@H]2OO[C@@H](C3CCC3)[C@@H]3O[C@@H]32)C1` gave a Hemolysis of 1%.

For the compound `C1=C[C@@H](CC2CCCCC2)OOC1`, the Hemolysis came out at 100%.

On to `C1=C[C@H](C2CCC2)OO[C@@H]1C1CCC1`, for which the Hemolysis is given as 32%.

For the compound `CCCCCCC[C@H]1OO[C@@H](CCC)[C@@H]2O[C@@H]21`, the Hemolysis is recorded as 47%.

In the case of `c1ccc([C@H]2OO[C@@H](C3CCCCC3)[C@@H]3O[C@@H]32)cc1`, the Hemolysis is on record as 2%.

With `C1=C[C@@H](C2CCCCC2)OOC1`, the Hemolysis is recorded as 100%.
